Assay results: article PMC2696058 (Bioorganic & medicinal chemistry, 2009)

Tests used:
[1] = molecular target: N^5CAIR synthetase (Escherichia coli, UniProt P09029); experiment: Kinetic analysis, PK/LDH coupled ATPase assay; assay type: biochemical; conditions: for Inhibition of N^5CAIR synthetase by DMSO (non-aqueous) solutions: compound added as DMSO solution, not aqueous solution; for Mode of inhibition with respect to AIR / Mode of inhibition with respect to ATP: steady-state kinetics; for Mode of inhibition with respect to AIR: varied AIR; for Mode of inhibition with respect to ATP: varied ATP
Sequence of N^5CAIR synthetase (P09029 whole entry): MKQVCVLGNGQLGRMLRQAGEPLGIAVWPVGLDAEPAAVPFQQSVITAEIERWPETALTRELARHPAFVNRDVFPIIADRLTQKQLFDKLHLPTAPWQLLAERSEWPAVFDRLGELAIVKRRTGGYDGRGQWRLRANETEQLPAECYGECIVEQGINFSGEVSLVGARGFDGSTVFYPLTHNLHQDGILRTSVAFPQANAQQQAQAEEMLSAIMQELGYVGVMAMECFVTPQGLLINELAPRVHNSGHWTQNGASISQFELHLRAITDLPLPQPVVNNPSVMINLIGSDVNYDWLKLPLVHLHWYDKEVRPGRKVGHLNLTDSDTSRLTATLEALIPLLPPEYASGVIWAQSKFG

[2] = Decomposition of compound solutions followed by TLC; assay type: physicochemical; conditions: aqueous solution
[3] = molecular target: T1, human AIR carboxylase:SAICAR synthetase (Homo sapiens, UniProt P22234); experiment: Coupled assay against human bifunctional enzyme; assay type: biochemical; conditions: 200 μM compound, both activities assayed simultaneously
T1 sequence (P22234 1-425): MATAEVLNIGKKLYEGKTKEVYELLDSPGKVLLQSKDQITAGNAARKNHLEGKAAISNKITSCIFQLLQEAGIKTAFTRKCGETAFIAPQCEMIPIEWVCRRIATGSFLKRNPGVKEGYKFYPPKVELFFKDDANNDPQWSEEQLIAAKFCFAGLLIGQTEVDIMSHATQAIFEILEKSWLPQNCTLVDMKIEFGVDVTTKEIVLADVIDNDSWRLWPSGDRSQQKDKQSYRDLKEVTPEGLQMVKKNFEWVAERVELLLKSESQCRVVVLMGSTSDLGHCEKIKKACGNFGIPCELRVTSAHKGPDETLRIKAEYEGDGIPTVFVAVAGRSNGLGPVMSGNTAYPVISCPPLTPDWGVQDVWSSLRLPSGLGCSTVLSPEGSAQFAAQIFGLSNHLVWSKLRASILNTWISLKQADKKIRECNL
Method in brief: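 His-tagged human bifunctional AIR carboxylase:SAICAR synthetase, expressed from a pET22b vector and purified on a cobalt affinity column, >95% pure by SDS-PAGE. The carboxylase and synthetase activities were measured together in one coupled assay, following a method previously described for the Gallus gallus bifunctional enzyme.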

| SMILES | Inhibition of N^5CAIR synthetase by DMSO (non-aqueous) solutions [1] | Time to complete decomposition to ninhydrin [2] | Mode of inhibition with respect to AIR [1] | Mode of inhibition with respect to ATP [1] | Inhibition of either enzymatic activity (AIR carboxylase, SAICAR synthetase) [3] |
| --- | --- | --- | --- | --- | --- |
| Cc1nonc1NC1(O)C(=O)c2ccccc2C1=O [Compound 1] | neither compound resulted in inhibition | approximately 30 minutes | – | – | – |
| CCN(CC)C(=O)CN1C(=O)C(=O)c2ccccc21 [Compound 7] | – | – | non-competitive | non-competitive | no inhibition |
| Cc1cc2nc3c(=O)[nH]c(=O)nc-3n(C[C@H](O)[C@H](O)[C@H](O)CO)c2cc1C [Compound 14, riboflavin] | – | – | noncompetitive | noncompetitive | no inhibition |
| CCOC(=O)c1noc(C)c1-c1csc(CS(=O)(=O)c2ccc(Cl)cc2)n1 [Compound 13] | – | – | competitive | uncompetitive | no inhibition |
| Cc1nc(NC2(O)C(=O)c3ccccc3C2=O)cs1 [Compound 2] | neither compound resulted in inhibition | around 45 minutes | – | – | – |
